Measurements collected from several papers.
Lines come from different studies, so protocols differ.
Abl2: Abl2 (Mus musculus, UniProt Q4JIM5)
BRD1 bromodomain: Bromodomain-containing protein 1, bromodomain (BRD1, Homo sapiens, UniProt O95696)
Si: Sucrase-isomaltase, intestinal (Si, Rattus norvegicus, UniProt P23739)
RIOK2: Serine/threonine-protein kinase RIO2 (RIOK2, Homo sapiens, UniProt Q9BVS4)

target | test | system | setting | quantity | result | Compound
Abl2 | cell-free assay | – | 10 µM | remaining signal | -1% | Cc1ccc(NC(=O)c2ccc(C)c(C(F)(F)F)c2)cc1C#Cc1nn(C2CCC(O)CC2)c2ncnc(N)c12 (stereo not shown)
BRD1 bromodomain | thermal stability, DSF | – | 10 µM | ΔTm | -0.23 °C | C[S+]([O-])c1ccc(-c2nc(-c3ccncc3)c(-c3ccc(F)cc3)[nH]2)cc1 (stereo not shown)
Estrogen receptor (ESR1, Homo sapiens, UniProt P03372) | reporter gene, agonist, luciferase | U2OS | – | Emax | 120% | CCCc1c(-c2ccc(O)cc2)nn(-c2ccc(O)cc2)c1-c1ccc(O)cc1
Rhodopsin kinase GRK1 (GRK1, Homo sapiens, UniProt Q15835) | thermal stability, DSF | – | 10 µM | ΔTm | 0.4 °C | Cn1c2c(c3ccc(Cl)c(Cl)c31)C(C#N)C1(CCOCC1)NC2=O (stereo not shown)
Apelin receptor (APLNR, Homo sapiens, UniProt P35414) | binding, radioligand | – | – | koff | 0.00075 s⁻¹ | CCOCc1nc(O)c(-c2nnc(Cc3ccc(Cl)cn3)o2)c(O)c1-c1c(OC)cccc1OC
Eukaryotic translation initiation factor 2-alpha kinase 1 (EIF2AK1, Homo sapiens, UniProt Q9BQI3) | enzyme activity, inhibitor, radiometric | – | 1 µM | remaining activity | 69% | CC(C)(C)c1nc2c(s1)c1nc(N)ncc1c1ccc(NS(=O)(=O)c3c(F)cccc3F)c(F)c12
Si | enzyme activity, inhibitor | – | 200 µg/mL | inhibition | 58.3% | O=c1c(O[C@@H]2O[C@@H](CO)[C@H](O)[C@H]2O)c(-c2ccc(O)c(O)c2)oc2cc(O)cc(O)c12
Abl2 | enzyme activity, inhibitor, radiometric | – | 1 µM | remaining activity | 102% | Cc1cnc(NC2CCOCC2)nc1-n1cnc(C(=O)NC(CN)c2cc(F)cc(Cl)c2)c1 (stereo not shown)
RIOK2 | enzyme activity, inhibitor | – | 23.5 nM | remaining activity | 88% | Cc1ccc(C(=O)Nc2ccc(CN3CCN(C)CC3)c(C(F)(F)F)c2)cc1C#Cc1cnc2cccnn12
BRD1 bromodomain | thermal stability, DSF | – | 10 µM | ΔTm | 0.51 °C | Cc1cnc(Nc2ccc(OCCN3CCCC3)cc2)nc1Nc1cccc(S(=O)(=O)NC(C)(C)C)c1
RIOK2 | cell-free assay, inhibitor | – | 20 µM | remaining signal | 8.5% | Nc1ncnc2occ(-c3ccc(NC(=O)Nc4cc(C(F)(F)F)ccc4F)cc3)c12
pqsE (Pseudomonas aeruginosa, UniProt P20581) | thermal stability, DSF | – | 100 µM | ΔTm | 3.4 °C | O=C(Nc1cccc(-c2ccn[nH]2)c1)c1cccc2cn[nH]c12
Si | enzyme activity, inhibitor | – | 200 µg/mL | inhibition | 52.8% | O=C1OC[C@H]2OC(=O)c3cc(O)c(O)c(O)c3-c3c(O)c(O)c(O)c4c3C(=O)O[C@H]([C@H]3OC(=O)c5c-4c(O)c(O)c(O)c5[C@H]3O)[C@@H]2OC(=O)c2cc(O)c(O)c(O)c2-c2c1cc(O)c(O)c2O
